Results: ChEMBL document CHEMBL3286367, “Synthesis of new class of spirocarbocycle derivatives by multicomponent domino reaction and their evaluation for antimicrobial, anticancer activity and molecular docking studies” (2014)
≈ marks a conversion by molar mass, not a printed value. Calls of active or inactive are those of the source. The rule behind the calls is not given here.

Columns and labels:
Candida albicans = assay: Antifungal activity against Candida albicans MTCC 227 assessed as zone of inhibition at 1 mg/disc after 48 hrs incubation by disc diffusion assay; assay type: functional
Summary of the method: (§1)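 Disc diffusion on Mueller Hinton agar with swabbed cultures, 1 mg compound per disc. Discs stood 30 min at room temperature for diffusion, then plates incubated 48 h at 28 °C. Solvent as negative control. Yeast pre-grown in Sabouraud dextrose broth at 28 °C for 48-72 h; filamentous fungal spores came from SDA slants grown 10 days at 28 °C. Zone diameters in mm; run twice.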

Staphylococcus aureus [1] = assay: Antimicrobial activity against Staphylococcus aureus MTCC 96 assessed as zone of inhibition at 1 mg/disc after 24 hrs incubation by disc diffusion assay; assay type: functional
Summary of the method: (§2)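 Inocula grown in Mueller Hinton broth for 24 h at 37 °C and swabbed onto Mueller Hinton agar. Discs carried 1 mg compound each and stood 30 min at room temperature before 24 h incubation at 37 °C. Solvent as negative control. Inhibition zones recorded in mm; experiment done twice.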

Shigella flexneri [2] = assay: Antimicrobial activity against Shigella flexneri MTCC 1457 assessed as zone of inhibition at 1 mg/disc after 24 hrs incubation by disc diffusion assay; assay type: functional; summary of the method: as §2
A549 [3] = assay: Anticancer activity against human A549 cells assessed as cell growth inhibition at 20 ug/ml by MTT assay; assay type: functional; settings: read-out: GI
Summary of the method: (§3)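 A549 cells kept in DMEM with 10% FBS, 2 mM L-glutamine, penicillin/streptomycin, pH 7.2. Seeded at 5000 cells/well in medium with compound at 5–50 µg/mL. Grown at 37 °C, 5% CO2. Medium then replaced by 1 mg/mL MTT for 4 h and formazan dissolved in DMSO. Absorbance read at 540 nm; three replicate experiments.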

Proteus vulgaris [4] = assay: Antimicrobial activity against Proteus vulgaris MTCC 1771 assessed as zone of inhibition at 1 mg/disc after 24 hrs incubation by disc diffusion assay; assay type: functional; summary of the method: as §2
Staphylococcus aureus [5] = assay: Antimicrobial activity against methicillin-resistant Staphylococcus aureus assessed as absence of visible growth after 48 to 72 hrs; assay type: functional
Summary of the method: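 Broth two-fold serial dilution in 96-well plates, 1000 to 7.81 µg/mL, compound dissolved in DMSO (2%). Inoculum grown in Mueller Hinton broth 24 h at 37°C. Streptomycin positive control. 5 µl of tested broth plated on MHA; MIC is the lowest concentration inhibiting visible growth on agar.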

A549 [6] = assay: Anticancer activity against human A549 cells assessed as cell growth inhibition at 30 ug/ml by MTT assay; assay type: functional; settings: read-out: GI; summary of the method: as §3
Klebsiella pneumoniae [7] = assay: Antimicrobial activity against Klebsiella pneumonia MTCC 109 assessed as zone of inhibition at 1 mg/disc after 24 hrs incubation by disc diffusion assay; assay type: functional; summary of the method: as §2
Micrococcus luteus [8] = assay: Antimicrobial activity against Micrococcus luteus MTCC 106 assessed as absence of visible growth after 48 to 72 hrs; assay type: functional
A549 [9] = assay: Anticancer activity against human A549 cells assessed as cell growth inhibition at 50 ug/ml by MTT assay; assay type: functional; settings: read-out: GI; summary of the method: as §3
[10] = tested on: Staphylococcus epidermidis; assay: Antimicrobial activity against Staphylococcus epidermidis MTCC 3615 assessed as absence of visible growth after 24 hrs
A549 [11] = assay: Anticancer activity against human A549 cells assessed as cell growth inhibition at 10 ug/ml by MTT assay; assay type: functional; settings: read-out: GI; summary of the method: as §3
Malassezia pachydermatis = assay: Antifungal activity against Malassezia pachydermatis assessed as zone of inhibition at 1 mg/disc after 48 hrs incubation by disc diffusion assay; assay type: functional; summary of the method: as §1
Klebsiella aerogenes [12] = assay: Antimicrobial activity against Enterobacter aerogenes MTCC 111 assessed as absence of visible growth after 48 to 72 hrs; assay type: functional
Klebsiella pneumoniae [13] = assay: Antimicrobial activity against Klebsiella pneumonia MTCC 109 assessed as absence of visible growth after 24 hrs
Staphylococcus aureus [14] = assay: Antimicrobial activity against methicillin-resistant Staphylococcus aureus assessed as zone of inhibition at 1 mg/disc after 24 hrs incubation by disc diffusion assay; assay type: functional
Summary of the method: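 Inoculum grown in Mueller Hinton broth 24 h at 37°C, swabbed onto Mueller Hinton agar and dried 10 min. Discs loaded at 1 mg/disc, then 30 min at room temperature for diffusion. Plates incubated 24 h at 37°C. Solvent negative control; streptomycin positive control. Zone of inhibition read in mm; experiment done twice.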

Micrococcus luteus [15] = assay: Antimicrobial activity against Micrococcus luteus MTCC 106 assessed as zone of inhibition at 1 mg/disc after 24 hrs incubation by disc diffusion assay; assay type: functional; summary of the method: as §2
Shigella flexneri [16] = assay: Antimicrobial activity against Shigella flexneri MTCC 1457 assessed as absence of visible growth after 48 to 72 hrs; assay type: functional
Salmonella typhimurium [17] = assay: Antimicrobial activity against Salmonella typhimurium MTCC 1251 assessed as absence of visible growth after 48 to 72 hrs; assay type: functional, Salmonella enterica subsp. enterica serovar Typhimurium; settings: Salmonella enterica
Proteus vulgaris [18] = assay: Antimicrobial activity against Proteus vulgaris MTCC 1771 assessed as absence of visible growth after 48 to 72 hrs; assay type: functional
Klebsiella aerogenes [19] = assay: Antimicrobial activity against Enterobacter aerogenes MTCC 111 assessed as zone of inhibition at 1 mg/disc after 24 hrs incubation by disc diffusion assay; assay type: functional; summary of the method: as §2
A549 [20] = assay: Anticancer activity against human A549 cells assessed as cell growth inhibition at 5 ug/ml by MTT assay; assay type: functional; settings: read-out: GI; summary of the method: as §3
Staphylococcus aureus [21] = assay: Antimicrobial activity against Staphylococcus aureus MTCC 96 assessed as absence of visible growth after 48 to 72 hrs; assay type: functional
A549 [22] = assay: Anticancer activity against human A549 cells assessed as cell growth inhibition at 40 ug/ml by MTT assay; assay type: functional; settings: read-out: GI; summary of the method: as §3
[23] = tested on: Staphylococcus epidermidis; assay: Antimicrobial activity against Staphylococcus epidermidis MTCC 3615 assessed as zone of inhibition at 1 mg/disc after 24 hrs incubation by disc diffusion assay; assay type: functional; summary of the method: as §2
Salmonella typhimurium [24] = assay: Antimicrobial activity against Salmonella typhimurium MTCC 1251 assessed as zone of inhibition at 1 mg/disc after 24 hrs incubation by disc diffusion assay; assay type: functional, Salmonella enterica subsp. enterica serovar Typhimurium; summary of the method: as §2
Shigella flexneri [25] = assay: Antimicrobial activity against Shigella flexneri MTCC 1457 assessed as absence of visible growth after 24 hrs
[26] = tested on: Staphylococcus epidermidis; assay: Antimicrobial activity against Staphylococcus epidermidis MTCC 3615 assessed as absence of visible growth after 48 to 72 hrs; assay type: functional
Klebsiella pneumoniae [27] = assay: Antimicrobial activity against Klebsiella pneumonia MTCC 109 assessed as absence of visible growth after 48 to 72 hrs; assay type: functional
Proteus vulgaris [28] = assay: Antimicrobial activity against Proteus vulgaris MTCC 1771 assessed as absence of visible growth after 24 hrs
Staphylococcus aureus [29] = assay: Antimicrobial activity against Staphylococcus aureus MTCC 96 assessed as absence of visible growth after 24 hrs

SMILES	inhibition zone (IZ) (Candida albicans)	inhibition zone (IZ) (Staphylococcus aureus [1])	inhibition zone (IZ) (Shigella flexneri [2])	inhibition of growth at 20 µg/mL (A549 [3])	inhibition zone (IZ) (Proteus vulgaris [4])	MIC (Staphylococcus aureus [5])	inhibition of growth at 30 µg/mL (A549 [6])	inhibition zone (IZ) (Klebsiella pneumoniae [7])	MIC (Micrococcus luteus [8])	inhibition of growth at 50 µg/mL (A549 [9])	inhibition of growth at 10 µg/mL (A549 [11])	inhibition zone (IZ) (Malassezia pachydermatis)	MIC (Klebsiella aerogenes [12])	inhibition zone (IZ) (Micrococcus luteus [15])	MIC (Salmonella typhimurium [17])	MIC (Proteus vulgaris [18])	inhibition zone (IZ) (Klebsiella aerogenes [19])	inhibition zone (IZ) [23]	inhibition zone (IZ) (Salmonella typhimurium [24])	MIC (Shigella flexneri [25])	other results
Cc1ccc([C@H]2[C@@H]3CCCCC=C3C(C#N)=C(N)C23C(=O)c2ccccc2C3=O)cc1 (relative stereo)	10 mm	13 mm	23 mm	18.6%	22 mm	125 µg/mL (≈ 306 µM)	30.8%	20 mm	250 µg/mL (≈ 612 µM)	59.6%	10.5%	10 mm	125 µg/mL (≈ 306 µM)	10 mm	125 µg/mL (≈ 306 µM)	62.5 µg/mL (≈ 153 µM)	18 mm	16 mm	19 mm	–	MIC [10]: 250 µg/mL (≈ 612 µM); MIC (Klebsiella pneumoniae [13]): 62.5 µg/mL (≈ 153 µM); inhibition zone (IZ) (Staphylococcus aureus [14]): 17 mm; MIC (Shigella flexneri [16]): 62.5 µg/mL (≈ 153 µM); inhibition of growth at 5 µg/mL (A549 [20]): 3.7%; MIC (Staphylococcus aureus [21]): 250 µg/mL (≈ 612 µM); inhibition of growth at 40 µg/mL (A549 [22]): 46.6%
N#CC1=C(N)[C@]2(C(=O)Nc3ccccc32)[C@@H](c2cccs2)[C@@H]2CCCC=C12	10 mm	13 mm	25 mm	62.4%	23 mm	62.5 µg/mL (≈ 167 µM)	67.8%	16 mm	250 µg/mL (≈ 669 µM)	83.9%	45.8%	12 mm	125 µg/mL (≈ 335 µM)	15 mm	250 µg/mL (≈ 669 µM)	62.5 µg/mL (≈ 167 µM)	17 mm	19 mm	15 mm	62.5 µg/mL (≈ 167 µM)	inhibition zone (IZ) (Staphylococcus aureus [14]): 21 mm; MIC [26]: 125 µg/mL (≈ 335 µM); MIC (Klebsiella pneumoniae [27]): 125 µg/mL (≈ 335 µM); inhibition of growth at 5 µg/mL (A549 [20]): 25.7%; MIC (Staphylococcus aureus [21]): 250 µg/mL (≈ 669 µM); inhibition of growth at 40 µg/mL (A549 [22]): 75.9%
N#CC1=C(N)[C@]2(C(=O)Nc3ccccc32)[C@@H](c2cccc3ccccc23)[C@@H]2CCCC=C12	–	–	12 mm	–	–	–	–	16 mm	250 µg/mL (≈ 599 µM)	–	–	9 mm	125 µg/mL (≈ 299 µM)	10 mm	250 µg/mL (≈ 599 µM)	–	18 mm	15 mm	14 mm	500 µg/mL (≈ 1200 µM)	inhibition (Candida albicans): inactive; inhibition (Staphylococcus aureus [1]): inactive; inhibition (Proteus vulgaris [4]): inactive; inhibition (Staphylococcus aureus [5]): inactive; inhibition (Proteus vulgaris [28]): inactive; inhibition (Staphylococcus aureus [14]): inactive; MIC [26]: 125 µg/mL (≈ 299 µM); MIC (Klebsiella pneumoniae [27]): 125 µg/mL (≈ 299 µM); inhibition (Staphylococcus aureus [29]): inactive
N#CC1=C(N)[C@]2(C(=O)Nc3ccccc32)[C@@H](c2ccc(Cl)cc2)[C@@H]2CCCC=C12	9 mm	–	10 mm	–	17 mm	–	–	16 mm	1000 µg/mL (≈ 2490 µM)	–	–	11 mm	250 µg/mL (≈ 622 µM)	9 mm	250 µg/mL (≈ 622 µM)	125 µg/mL (≈ 311 µM)	10 mm	13 mm	12 mm	250 µg/mL (≈ 622 µM)	inhibition (Staphylococcus aureus [1]): inactive; inhibition (Staphylococcus aureus [5]): inactive; MIC (Klebsiella pneumoniae [13]): 125 µg/mL (≈ 311 µM); inhibition (Staphylococcus aureus [14]): inactive; MIC [26]: 250 µg/mL (≈ 622 µM); inhibition (Staphylococcus aureus [29]): inactive
N#CC1=C(N)C2(C(=O)c3ccccc3C2=O)[C@@H](c2ccc(Cl)cc2)[C@@H]2CCCCC=C12 (relative stereo)	13 mm	13 mm	22 mm	47.5%	23 mm	62.5 µg/mL (≈ 146 µM)	56.2%	17 mm	62.5 µg/mL (≈ 146 µM)	78.8%	28.1%	12 mm	125 µg/mL (≈ 291 µM)	21 mm	125 µg/mL (≈ 291 µM)	62.5 µg/mL (≈ 146 µM)	18 mm	17 mm	18 mm	62.5 µg/mL (≈ 146 µM)	MIC [10]: 125 µg/mL (≈ 291 µM); MIC (Klebsiella pneumoniae [13]): 125 µg/mL (≈ 291 µM); inhibition zone (IZ) (Staphylococcus aureus [14]): 21 mm; inhibition of growth at 5 µg/mL (A549 [20]): 12.1%; MIC (Staphylococcus aureus [21]): 250 µg/mL (≈ 583 µM); inhibition of growth at 40 µg/mL (A549 [22]): 62.4%
